From ChEMBL document CHEMBL1135709, “2,6-Di(omega-aminoalkyl)-2,5,6,7-tetrahydropyrazolo[3,4,5-mn]pyrimido[5,6,1-de]acridine-5,7-diones: novel, potent, cytotoxic, and DNA-binding agents” (J Med Chem, 2002)

How the values were obtained:
[1] = system: LoVo; test: Cytotoxicity activity on LoVo human adenocarcinoma cell line after 144 hr of drug exposure; format: functional, cell-based
Summary of the method: (§1)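 LoVo (sensitive) and LoVo/Dx (resistant) human colon adenocarcinoma cells seeded at 2.5 × 10^5 cells/mL medium; drug solutions added to culture.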

[2] = system: LoVo; test: Cytotoxicity activity on LoVo human adenocarcinoma cell line after 1 hr of drug exposure; format: functional, cell-based
Summary of the method: (§2)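 LoVo (sensitive) and LoVo/Dx (resistant) human colon adenocarcinoma cells seeded at 2.5 × 10^5 cells/mL medium; drug solutions added to culture. IC50 = drug concentration inhibiting cell growth by 50%, assays in triplicate.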

[3] = system: LoVo; test: Cytotoxicity activity on LoVo/Dx human adenocarcinoma cell line after 144 hr of drug exposure; format: functional, cell-based; summary of the method: as §1
[4] = system: LoVo; test: Cytotoxicity activity on LoVo/Dx human adenocarcinoma cell line after 1 hr of drug exposure; format: functional, cell-based; summary of the method: as §2
[5] = system: Calf thymus DNA; test: CT-DNA binding required to produce a 50% drop in fluorescence of DNA-bound ethidium.; format: nucleic-acid assay; conditions: Bos taurus
Summary of the method: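 Ethidium displacement from calf thymus DNA in 10 mM Na2HPO4, 10 mM NaH2PO4, 1 mM EDTA, pH 7.0, containing 1.26 μM ethidium bromide and 1 μM CT-DNA. Drug added serially from ~5 mM DMSO stock; 20 °C; fluorescence excitation 546 nm, emission 595 nm. C50 = drug concentration lowering DNA-bound ethidium fluorescence by 50%, mean of three determinations.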

[6] = system: HT-29; test: In vitro cytotoxic potency against HT-29 (human colon adenocarcinoma) cell line.; format: functional, cell-based
[7] = system: DU-145; test: Percent growth of NCI cell line, prostate: DU-145 exposed for 48 hr at 10e-6 concentration; format: functional, Homo sapiens
Summary of the method: (§3)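 NCI panel cell lines exposed 48 h to 10^-8, 10^-6 and 10^-4 M drug; read-out is percent growth at each concentration.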

[8] = system: HCT-15; test: Percent growth of NCI cell line, colon: HCT-15 exposed for 48 hr at 10e-4 concentration; format: functional, Homo sapiens; summary of the method: as §3
[9] = system: OVCAR-4; test: Percent growth of NCI cell line, ovarian: OVCAR-4 exposed for 48 hr at 10e-8 concentration; format: functional, Homo sapiens; summary of the method: as §3
[10] = system: NCI-H460; test: Percent growth of NCI cell line, lung-nsc: NCI-H460 exposed for 48 hr at 10e-8 concentration; format: functional, Homo sapiens; summary of the method: as §3
[11] = system: 786-0; test: Percent growth of NCI cell line, renal: 786-0 exposed for 48 hr at 10e-8 concentration; format: functional, Homo sapiens; summary of the method: as §3
[12] = Percent growth of NCI cell line, leucemia K562 exposed for 48 hr at 10e-4 concentration; format: functional, Homo sapiens; summary of the method: as §3
[13] = system: HCT-15; test: Percent growth of NCI cell line, colon: HCT-15 exposed for 48 hr at 10e-6 concentration; format: functional, Homo sapiens; summary of the method: as §3
[14] = Percent growth of NCI cell line, leucemia K562 exposed for 48 hr at 10e-8 concentration; format: functional, Homo sapiens; summary of the method: as §3
[15] = system: DU-145; test: Percent growth of NCI cell line, prostate: DU-145 exposed for 48 hr at 10e-4 concentration; format: functional, Homo sapiens; summary of the method: as §3
[16] = system: HCT-15; test: Percent growth of NCI cell line, colon: HCT-15 exposed for 48 hr at 10e-8 concentration; format: functional, Homo sapiens; summary of the method: as §3
[17] = system: 786-0; test: Percent growth of NCI cell line, renal: 786-0 exposed for 48 hr at 10e-6 concentration; format: functional, Homo sapiens; summary of the method: as §3
[18] = system: SNB-19; test: Percent growth of NCI cell line, CNS: SNB-19 exposed for 48 hr at 10e-6 concentration; format: functional, Homo sapiens; summary of the method: as §3
[19] = system: NCI-H460; test: Percent growth of NCI cell line, lung-nsc: NCI-H460 exposed for 48 hr at 10e-4 concentration; format: functional, Homo sapiens; summary of the method: as §3
[20] = system: NCI-H460; test: Percent growth of NCI cell line, lung-nsc: NCI-H460 exposed for 48 hr at 10e-6 concentration; format: functional, Homo sapiens; summary of the method: as §3
[21] = system: 786-0; test: Percent growth of NCI cell line, renal: 786-0 exposed for 48 hr at 10e-4 concentration; format: functional, Homo sapiens; summary of the method: as §3
[22] = system: LOX IMVI; test: Percent growth of NCI cell line, melanoma: LOX IMVI exposed for 48 hr at 10e-6 concentration; format: functional, Homo sapiens; summary of the method: as §3
[23] = system: LOX IMVI; test: Percent growth of NCI cell line, melanoma: LOX IMVI exposed for 48 hr at 10e-8 concentration; format: functional, Homo sapiens; summary of the method: as §3
[24] = system: MCF7; test: Percent growth of NCI cell line, breast: MCF-7 exposed for 48 hr at 10e-8 concentration; format: functional, Homo sapiens; summary of the method: as §3
[25] = system: OVCAR-4; test: Percent growth of NCI cell line, ovarian: OVCAR-4 exposed for 48 hr at 10e-4 concentration; format: functional, Homo sapiens; summary of the method: as §3
[26] = system: LOX IMVI; test: Percent growth of NCI cell line, melanoma: LOX IMVI exposed for 48 hr at 10e-4 concentration; format: functional, Homo sapiens; summary of the method: as §3
[27] = system: SNB-19; test: Percent growth of NCI cell line, CNS: SNB-19 exposed for 48 hr at 10e-8 concentration; format: functional, Homo sapiens; summary of the method: as §3
[28] = system: MCF7; test: Percent growth of NCI cell line, breast: MCF-7 exposed for 48 hr at 10e-6 concentration; format: functional, Homo sapiens; summary of the method: as §3
[29] = system: DU-145; test: Percent growth of NCI cell line, prostate: DU-145 exposed for 48 hr at 10e-8 concentration; format: functional, Homo sapiens; summary of the method: as §3
[30] = system: MCF7; test: Percent growth of NCI cell line, breast: MCF-7 exposed for 48 hr at 10e-4 concentration; format: functional, Homo sapiens; summary of the method: as §3
[31] = system: OVCAR-4; test: Percent growth of NCI cell line, ovarian: OVCAR-4 exposed for 48 hr at 10e-6 concentration; format: functional, Homo sapiens; summary of the method: as §3
[32] = Percent growth of NCI cell line, leucemia K562 exposed for 48 hr at 10e-6 concentration; format: functional, Homo sapiens; summary of the method: as §3
[33] = system: SNB-19; test: Percent growth of NCI cell line, CNS: SNB-19 exposed for 48 hr at 10e-4 concentration; format: functional, Homo sapiens; summary of the method: as §3

With COc1cccc2c1C(=O)c1c(O)c3c(c(O)c1C2=O)C[C@@](O)(C(=O)CO)C[C@@H]3O[C@H]1C[C@H](N)[C@H](O)[C@H](C)O1 [DOXORUBICIN] the IC50 [1] was 24 nM, the IC50 [2] was 860 nM and the IC50 [3] was 2400 nM. The IC50 [4] was 9700 nM.

Work on CN(C)CCn1c(=O)c2ccc3c4c(nn3CCN3CCCC3)c3ccccc3n(c1=O)c24 yielded a C50 [5] of 0.049 µM and an IC50 [6] of 9.2 nM.

CN(C)CCn1c(=O)c2ccc3c4c(nn3CCN3CCCCC3)c3cc([N+](=O)[O-])ccc3n(c1=O)c24 gave a C50 [5] of 0.01 µM and an IC50 [6] of 0.21 nM.

In the case of COc1ccc2c(c1)c1nn(CCCN(C)C)c3ccc4c(=O)n(CCN(C)C)c(=O)n2c4c13, the C50 [5] is reported as 0.037 µM and the IC50 [6] is reported as 37 nM.

For CN(C)CCn1c(=O)c2ccc3c4c(nn3CCN3CCCCC3)c3ccccc3n(c1=O)c24, the C50 [5] was 0.05 µM and the IC50 [6] was 4.1 nM.

With CN(C)CCn1c(=O)c2ccc3c4c(nn3CCN(C)C)c3ccccc3n(c1=O)c24 the Growth [7] was -16%, the Growth [8] was -85% and the Growth [9] was 51%. For the same compound, the Growth [10] was 30%, the Growth [11] was 27% and the Growth [12] was -67%. The Growth [13] was -29%, the C50 [5] was 0.0018 µM and the Growth [14] was 61%. The IC50 [1] was 12 nM, the Growth [15] was -37% and the Growth [16] was 48%. It also gave a Growth [17] of -42%, a Growth [18] of -3% and a Growth [19] of -79%. The IC50 [6] was 37 nM, the Growth [20] was -44% and the Growth [21] was -90%. For the same compound, the IC50 [2] was 290 nM, the Growth [22] was -32% and the IC50 [3] was 3.9 nM. For the same compound, the Growth [23] was 65%, the IC50 [4] was 79 nM and the Growth [24] was 63%. It also gave a Growth [25] of -56%, a Growth [26] of -93% and a Growth [27] of 66%. It also gave a Growth [28] of -41%, a Growth [29] of 60% and a Growth [30] of -95%. It also gave a Growth [31] of -36%, a Growth [32] of -27% and a Growth [33] of -41%.

Compound CCN(CC)CCn1c(=O)c2ccc3c4c(nn3CCN(CC)CC)c3ccccc3n(c1=O)c24 has a C50 [5] of 0.051 µM and an IC50 [6] of 29 nM.

With CN(C)CCCn1c(=O)c2ccc3c4c(nn3CCCN(C)C)c3ccccc3n(c1=O)c24 the C50 [5] was 0.56 µM and the IC50 [6] was 135 nM.

In the case of CN(C)CCCn1nc2c3ccccc3n3c(=O)n(CCN(C)C)c(=O)c4ccc1c2c43, the C50 [5] is reported as 0.12 µM and the IC50 [6] is reported as 68 nM.

COc1ccc2c(c1)c1nn(CCN3CCCCC3)c3ccc4c(=O)n(CCN(C)C)c(=O)n2c4c13 showed a Growth [7] of -51%, a Growth [8] of -61% and a Growth [9] of 15%. The Growth [10] was 22%, the Growth [11] was 20% and the Growth [12] was -12%. It also gave a Growth [13] of -34%, a C50 [5] of 0.0099 µM and a Growth [14] of 39%. It also gave a Growth [15] of -91%, a Growth [16] of 24% and a Growth [17] of -41%. It also gave a Growth [18] of 8%, a Growth [19] of -57% and an IC50 [6] of 0.04 nM. The Growth [20] was -36%, the Growth [21] was -67% and the Growth [24] was 42%. For the same compound, the Growth [25] was -89%, the Growth [27] was 55% and the Growth [28] was 4%. The Growth [29] was 39%, the Growth [30] was -12% and the Growth [31] was -84%. The Growth [32] was 12% and the Growth [33] was -54%.
